A short description of series [1]: Clearance in Sprague-Dawley rat at 1 mg/kg, iv after 1 to 24 hrs by HPLC-MS/MS method. The format is ADME, organism-based. To be noted: in vivo. A digest of the protocol: (§1)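 Rats received a single intravenous dose of 1 mg/kg. Clearance (mL/min/kg), steady-state volume of distribution (L/kg), half-life (h) and AUC (ng/mL×h) were reported as mean ± spread.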
Series [2] in a line: Inhibition of NS5A in HCV genotype 1b Ava5 infected in human HuH7 cells containing Ava5-EG(D4AB)SEAP subgenomic replicons assessed as reduction in viral replicon growth incubated for 1 day by Phospha-light assay method. The note with it: Hepatitis C virus, Ava5, 24 h. In kind it is cell-based, Hepatitis C virus subtype 1b.
Series [3] can be described thus: Cmax in Sprague-Dawley rat at 5 mg/kg, po after 1 to 24 hrs by HPLC-MS/MS method. To be noted: in vivo. On the set-up: dose 5 mg/kg, route oral. In kind it is ADME, organism-based. In short, it runs like this:
(§2)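 Rats were dosed orally at 5 mg/kg. Tmax (h), Cmax (ng/mL), AUC (ng/mL×h) and oral bioavailability F (%) were reported.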

The nature of series [4]: AUC in Sprague-Dawley rat at 5 mg/kg, po after 1 to 24 hrs by HPLC-MS/MS method. The format is ADME, organism-based. To be noted: in vivo. In short, it runs like this:
as §2

The nature of series [5]: Volume of distribution at steady state in Sprague-Dawley rat at 1 mg/kg, iv after 1 to 24 hrs by HPLC-MS/MS method. In kind it is ADME, organism-based. To be noted: in vivo, read-out: Vdss. A digest of the protocol:
as §1

Series [6] in a line: Oral bioavailability in Sprague-Dawley rat at 5 mg/kg after 1 to 24 hrs by HPLC-MS/MS method. In kind it is ADME, organism-based. To be noted: in vivo. In short, it runs like this: as §2
Series [7] in a line: Half life in Sprague-Dawley rat at 1 mg/kg, iv after 1 to 24 hrs by HPLC-MS/MS method. In kind it is ADME, organism-based. To be noted: in vivo. In short, it runs like this: as §1
A short description of series [8]: Tmax in Sprague-Dawley rat at 5 mg/kg, po after 1 to 24 hrs by HPLC-MS/MS method. The format is ADME, organism-based. The note with it: in vivo. A digest of the protocol: as §2
Series [9] in a line: Half life in Sprague-Dawley rat at 5 mg/kg, po after 1 to 24 hrs by HPLC-MS/MS method. The format is ADME, organism-based. The note with it: in vivo.
The nature of series [10]: Cytotoxic activity against human HuH7 cells containing HCV subgenomic replicons Ava5-EG(D4AB)SEAP by MTS assay. The format is cell-based, Huh-7. In general terms: In antiviral work, replicon cells carry a viral genome segment that copies itself.
Series [11] in a line: AUC in Sprague-Dawley rat at 1 mg/kg, iv after 1 to 24 hrs by HPLC-MS/MS method. In kind it is ADME, organism-based. To be noted: in vivo. A digest of the protocol: as §1
Series [12] in a line: Selectivity index, ratio of CC50 for cytotoxic activity against human HuH7 cells containing HCV subgenomic replicons Ava5-EG(D4AB)SEAP to IC50 for inhibition of NS5A in HCV genotype 1b Ava5 infected in human HuH7 cells containing Ava5-EG(D4AB)SEAP subgenomic replicons.

Where only a bound is given, the exact number is not on record here.

As a reminder, the clearance is a measure of how efficiently the substance is removed, as volume per time. A low value points to a low capacity for elimination. What is called EC50 is the midpoint of the concentration-response curve. For orientation: Cmax means the peak of the concentration-time curve. In general, AUC refers to the area under the concentration-time curve, a measure of exposure. Higher therefore signals more exposure. Usually bioavailability stands for the share of a dose that reaches the circulation, judged against a reference dose that is usually intravenous. A high value points to good availability. Broadly, the half-life is the time needed for the level to fall by half in the phase considered. In general, Tmax refers to the time from dosing to the highest level. The term CC50 denotes the concentration giving 50% cytotoxicity. A low value points to harm at low concentration. Molecule `O=C(N[C@@H](C(=O)N1CCC[C@H]1C(=O)Nc1nc(-c2ccccc2)cs1)c1ccccc1)c1ccccc1` gave a clearance in [1] of 44.8 mL/min/kg. Moreover, in [2], the 50% effective concentration (EC50) worked out at 15 nM. The same molecule showed a Cmax in series [3] of 109 ng/mL. Besides, the AUC was determined as 588 ng·h/mL in series [4] and 367 ng·h/mL in series [11]. Moreover, in series [5], the Vd amounted to 4.2 L/kg. Also, in series [6], the bioavailability was determined as 31%. Also, the results for the half-life in [7] and in series [9] were 2.3 h and 2.7 h, respectively. The time to peak (Tmax) in [8] came out at 2.3 h. Moreover, the half-maximal cytotoxic concentration (CC50) in [10] was more than 50000 nM.

Consider `O=C(Nc1nc(-c2ccccc2)cs1)[C@@H]1CCCN1C(=O)[C@H](NC(=O)N1CCCC1)c1ccccc1`, for which, in [1], the clearance is 55.1 mL/min/kg. Besides, the EC50 in series [2] worked out at 3.1 nM. The same molecule yielded a maximum concentration (Cmax) in series [3] of 63.9 ng/mL. The AUC was found to be 288 ng·h/mL in [4] and 311 ng·h/mL in [11]. The Vd in series [5] turned out to be 1.1 L/kg. The bioavailability in [6] amounted to 20.4%. Moreover, the results for the half-life in [7] and in series [9] were 0.5 h and 2.4 h, respectively. In addition, in [8], the Tmax stood at 2.8 h. The molecule further returned a cytotoxic concentration (CC50) in series [10] of more than 50000 nM.

The molecule `O=C(N[C@@H](C(=O)N1CCC[C@H]1C(=O)Nc1nc(-c2ccccc2)cs1)c1ccccc1)C1CC1` displayed a clearance in series [1] of 27.1 mL/min/kg. Besides, the “Ratio CC50/EC50” value in series [12] was more than 10000. Further, the EC50 in series [2] was determined as 4.6 nM. Also, in series [3], the Cmax came to 260 ng/mL. The exposure (AUC) is 1440 ng·h/mL in series [4] and 635 ng·h/mL in series [11]. In series [5], the Vd came to 1.32 L/kg. Moreover, the bioavailability in series [6] amounted to 45%. In addition, the half-life in [7] is 1.3 h; in [9], 2.8 h. Further, in [8], the Tmax amounted to 0.8 h. This molecule returned a CC50 in [10] of more than 50000 nM.

Take `O=C(Nc1nc(-c2ccccc2)cs1)[C@@H]1CCCN1C(=O)[C@H](NC(=O)N1CCOCC1)c1ccccc1`: the clearance in [1] was found to be 38.4 mL/min/kg. The 50% effective concentration (EC50) in series [2] stood at 0.92 nM. This molecule also yielded a Cmax in series [3] of 247 ng/mL. Besides, the values for the exposure (AUC) in series [4] and in [11] were 404 ng·h/mL and 436 ng·h/mL, respectively. Besides, in series [5], the Vd was determined as 1.04 L/kg. The same molecule came in with a bioavailability in [6] of 18.7%. Further, the half-life in series [7] is 0.46 h; in [9] it was 1.6 h. Further, in [8], the time to peak (Tmax) came to 0.8 h. In series [10], this molecule had a CC50 of more than 50000 nM.

Regarding `O=C(N[C@@H](C(=O)N1CCC[C@H]1C(=O)Nc1nc(-c2ccccc2)cs1)c1ccccc1)c1ccncc1`, the clearance in [1] came to 62.2 mL/min/kg. Moreover, in [2], the concentration giving a half-maximal response (EC50) worked out at 3.8 nM. This molecule displayed a Cmax in [3] of 58.3 ng/mL. The values for the area under the curve (AUC) in series [4] and in [11] were 125 ng·h/mL and 296 ng·h/mL, respectively. In series [5], the Vd was 1.8 L/kg. Also, the bioavailability in series [6] is 10.1%. Also, the half-life in series [7] was 0.5 h; in [9] it was 4.5 h. The time of peak concentration (Tmax) in [8] is 0.7 h. The molecule further came in with a half-maximal cytotoxic concentration (CC50) in [10] of more than 50000 nM.

These data come from ChEMBL document CHEMBL4052583, “A Potent, Selective, and Orally Bioavailable HCV NS5A Inhibitor for Treatment of Hepatitis C Virus: (S)-1-((R)-2-(Cyclopropanecarboxamido)-2-phenylacetyl)-N-(4-phenylthiazol-2-yl)pyrrolidine-2-carboxamide” (J Med Chem, 2017).
